Measurements from ChEMBL document CHEMBL1124184, “Dopamine autoreceptor agonists as potential antipsychotics. 1. (Aminoalkoxy)anilines” (J Med Chem, 1988).
Active and inactive are the calls of the source. No cut-off for these calls is given here.

How the values were obtained:
Rattus norvegicus [1] = test: Inhibition of locomotor activity in rats after peroral administration of the compound.; type: functional; details: po
Rattus norvegicus [2] = test: Inhibition of dopamine neuronal firing in the anesthetized rats after ip administration at a dose 2.5 mg/kg; type: functional; details: route intraperitoneal
Procedure, shortened: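 Zona compacta DA cells of substantia nigra recorded extracellularly in chloral-anesthetized rats, identified by waveform and firing pattern, with recording sites confirmed histologically. Drug given at 2.5 mg/kg ip via an indwelling catheter. Baseline was the mean rate over the 2 min before injection. Effect was the mean over the 1-min period of maximal inhibition.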

Rattus norvegicus [3] = test: Inhibition of accumulation of DOPA in rat striatum, after intraperitoneal administration.; type: functional; details: ip
Procedure, shortened: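 Rats dosed ip 1 h before sacrifice; GBL (750 mg/kg ip) and NSD 1015 (100 mg/kg ip) given 30 and 25 min before sacrifice. Striatal DOPA measured by HPLC with electrochemical detection. ED50 is the dose giving half-maximal decrease in DOPA formation, from three to five dose levels with four to five rats per group.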

Rattus norvegicus [4] = test: Reversal of 6-OHDA-induced depression in rats, after sc injection after dosing for a period of 30 min; type: functional; details: 0.5 h
Procedure, shortened: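 Rats pretreated at least one month earlier with 6-OHDA (200 μg icv) plus pargyline (50 mg/kg ip) and desmethylimipramine (25 mg/kg ip), giving about 90% brain DA depletion checked in representative animals. Test drug given sc; locomotor activity recorded for 30 min starting immediately after dosing.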

Rattus norvegicus [5] = test: Inhibition of locomotor activity in rats, after sc injection after dosing for a period of 30 min; type: functional; details: 0.5 h
Rattus norvegicus [6] = test: Reversal of reserpine induced depression in rats, after sc injection after dosing for a period of 30 min; type: functional; details: 0.5 h
Procedure, shortened: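 Normal rats given reserpine 5 mg/kg 24 h before testing, then test drug sc. Locomotor activity recorded for 30 min starting immediately after dosing. Locomotor stimulation read as reversal of reserpine-induced depression.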

Monkey [7] = test: Effect on Inhibition of Sidman avoidance in squirrel monkeys when administered orally; type: functional; details: in Saimiri, po
Procedure, shortened: (§1)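 Sidman avoidance in mature squirrel monkeys; oral dosing at three doses, four animals per dose; ED50 with SEM derived from the dose-response.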

Monkey [8] = test: Effect on EPS liability in squirrel monkeys sensitized to haloperidol at 2.5 mg/kg; A=Active; type: functional, organism-based; set-up: dose 2.5 mg/kg; details: Cercopithecidae
Monkey [9] = test: Effect on Inhibition of Sidman avoidance in squirrel monkeys was determined; type: functional; details: in Saimiri; procedure, shortened: as §1

SMILES: Nc1cccc(OCCCN2CCN(c3ccccn3)CC2)c1
- ED50 (Rattus norvegicus [1]): 9.2 mg/kg
- inhibition in vivo at 2.5 mg/kg (Rattus norvegicus [2]): 46%

SMILES: CCCN1CCC[C@H](c2cccc(O)c2)C1
- ED50 (Rattus norvegicus [3]): 7.2 mg/kg
- ED50 (Rattus norvegicus [4]): 0.6 mg/kg
- ED50 (Rattus norvegicus [1]): > 30 mg/kg
- ED50 (Rattus norvegicus [5]): 8.8 mg/kg
- inhibition in vivo at 2.5 mg/kg (Rattus norvegicus [2]): 100%

SMILES: CN(C)c1cccc(OCCCN2CCN(c3ccccc3)CC2)c1
- ED50 (Rattus norvegicus [1]): 9.2 mg/kg
- inhibition in vivo at 2.5 mg/kg (Rattus norvegicus [2]): 21%

SMILES: CN1CCc2cccc3c2[C@H]1Cc1ccc(O)c(O)c1-3 [APOMORPHINE]
- ED50 (Rattus norvegicus [3]): 0.3 mg/kg
- ED50 (Rattus norvegicus [4]): 0.006 mg/kg
- ED50 (Rattus norvegicus [6]): 0.096 mg/kg
- ED50 (Rattus norvegicus [1]): > 30 mg/kg
- ED50 (Rattus norvegicus [5]): 0.021 mg/kg
- inhibition in vivo at 2.5 mg/kg (Rattus norvegicus [2]): 100%

SMILES: Nc1cccc(OCCCN2CCN(c3ccccc3)CC2)c1
- ED50 (Monkey [7]): 8.5 mg/kg
- ED50 (Rattus norvegicus [3]): 12 mg/kg
- ED50 (Rattus norvegicus [4]): > 30 mg/kg
- ED50 (Rattus norvegicus [6]): > 30 mg/kg
- ED50 (Rattus norvegicus [1]): 10.3 mg/kg
- ED50 (Rattus norvegicus [5]): 1.8 mg/kg
- inhibition in vivo at 2.5 mg/kg (Rattus norvegicus [2]): 85%

SMILES: CNc1cccc(OCCCN2CCN(c3ccccc3)CC2)c1
- ED50 (Rattus norvegicus [1]): 9.4 mg/kg
- inhibition in vivo at 2.5 mg/kg (Rattus norvegicus [2]): 7%

SMILES: CCCN(CCCOc1cccc(N)c1)CCc1ccccc1
- ED50 (Rattus norvegicus [1]): > 30 mg/kg
- inhibition in vivo at 2.5 mg/kg (Rattus norvegicus [2]): 8%

SMILES: Nc1cccc(OCCCN2CC=C(c3ccccc3)CC2)c1
- ED50 (Rattus norvegicus [3]): 7 mg/kg
- ED50 (Rattus norvegicus [4]): 0.13 mg/kg
- ED50 (Rattus norvegicus [6]): > 30 mg/kg
- ED50 (Rattus norvegicus [1]): 12.1 mg/kg
- ED50 (Rattus norvegicus [5]): 0.35 mg/kg
- inhibition in vivo at 2.5 mg/kg (Rattus norvegicus [2]): 89%

SMILES: C1=C(c2ccccc2)CCN(CCCCc2c[nH]c3ccccc23)C1
- ED50 (Rattus norvegicus [3]): 2.2 mg/kg
- ED50 (Rattus norvegicus [4]): 0.4 mg/kg
- ED50 (Rattus norvegicus [6]): > 30 mg/kg
- ED50 (Rattus norvegicus [1]): 4.8 mg/kg
- ED50 (Rattus norvegicus [5]): 0.64 mg/kg
- inhibition in vivo at 2.5 mg/kg (Rattus norvegicus [2]): 100%

SMILES: CSc1ccc2c(c1)N(CCC1CCCCN1C)c1ccccc1S2 (stereo not given) [THIORIDAZINE]
- EPS (Monkey [8]): Active
- ED50 (Monkey [9]): 3.9 mg/kg
